Assay results from ChEMBL document CHEMBL2062375, “Discovery of an orally efficacious inhibitor of anaplastic lymphoma kinase” (J Med Chem, 2012).
Active and inactive are the calls of the source. The calls are words filed in the database; no cut-off is given here.

How the values were obtained:
[1] = Drug level in SCID mouse tumor xenografted with human KARPAS299 cells expressing NPM-ALK at 30 mg/kg, po after 12 hrs by LC-MS/MS analysis; type: ADME, organism-based, Neoplasm, KARPAS-299; parameters: dose 30 mg/kg, route oral; details: read-out: Drug uptake
Mus musculus [2] = test: Inhibition of NPM-ALK phosphorylation in human KARPAS299 cells xenografted in SCID mouse tumor at 30 mg/kg, po qd after 12 hrs by immunoblotting; type: functional; details: KARPAS-299, 12 h
Outline: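 SCID mice bearing sc Karpas-299 xenografts received a single 30 mg/kg oral dose. Phospho- and total NPM-ALK in tumour samples were detected by immunoblotting, and relative NPM-ALK phosphorylation was calculated.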

[3] = Drug level in SCID/beige mouse tumor xenografted with human KARPAS299 cells expressing NPM-ALK at 10 mg/kg, po bid after 2 hrs post last dose by LC-MS/MS analysis; type: ADME, organism-based, Neoplasm, KARPAS-299; parameters: dose 10 mg/kg, route oral; details: read-out: Drug uptake
Outline: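 Female SCID/beige mice, 6–8 weeks old, implanted sc in the left flank with exponentially growing Karpas-299 cells. At about 600 mm³ tumours, mice were randomized (8–10/group) and given PEG400 vehicle or compound orally b.i.d., 100 μL, for 12 days. Tumour volume (0.5236LW(L+W)/2) and body weight were recorded every 2–3 days; Mann–Whitney test. Plasma and tumour levels were measured by LC-MS/MS 2 h after the final dose, mean ± SEM.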

[4] = molecular target: T1, Protein-tyrosine kinase 6 (Homo sapiens, UniProt Q13882); details: 1 uM
Target sequence in this assay (Q13882 whole entry, looked up): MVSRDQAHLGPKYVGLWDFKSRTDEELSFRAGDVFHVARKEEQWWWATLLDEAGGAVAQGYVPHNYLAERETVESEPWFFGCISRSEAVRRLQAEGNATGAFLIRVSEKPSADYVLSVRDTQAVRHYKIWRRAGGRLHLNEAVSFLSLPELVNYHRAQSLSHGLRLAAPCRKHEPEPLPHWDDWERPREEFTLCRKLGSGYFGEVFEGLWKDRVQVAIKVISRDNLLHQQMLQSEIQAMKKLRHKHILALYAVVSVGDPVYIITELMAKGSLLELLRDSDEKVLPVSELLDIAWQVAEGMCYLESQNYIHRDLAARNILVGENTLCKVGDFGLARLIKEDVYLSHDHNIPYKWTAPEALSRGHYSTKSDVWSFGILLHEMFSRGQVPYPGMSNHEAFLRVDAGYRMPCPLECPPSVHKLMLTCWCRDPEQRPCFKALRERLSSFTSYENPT

[5] = AUC in cynomolgus monkey at 10 mg/kg, po; type: ADME, organism-based, Macaca fascicularis; parameters: dose 10 mg/kg, route oral; details: plasma
Outline: (§1)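 Dog and monkey PK. IV 0.5 mL/kg in 40% HPβCD via the saphenous vein. Oral dosing was 1 mL/kg by gavage in dogs and 2 mL/kg by nasogastric tube in monkeys, after an overnight fast. Serial femoral-vein blood was taken into heparin over 24 h. Plasma was acetonitrile-precipitated and analysed by LC-MS/MS. Parameters were noncompartmental, n = 3, mean ± SEM.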

Activated CDC42 kinase 1 = Activated CDC42 kinase 1 (Homo sapiens, UniProt Q07912); test: Inhibition of human ACK1
[6] = molecular target: Ribosomal protein S6 kinase alpha-6 (Homo sapiens, UniProt Q9UK32); test: Inhibition of human Rsk4
Sequence of Ribosomal protein S6 kinase alpha-6 (Q9UK32 whole entry): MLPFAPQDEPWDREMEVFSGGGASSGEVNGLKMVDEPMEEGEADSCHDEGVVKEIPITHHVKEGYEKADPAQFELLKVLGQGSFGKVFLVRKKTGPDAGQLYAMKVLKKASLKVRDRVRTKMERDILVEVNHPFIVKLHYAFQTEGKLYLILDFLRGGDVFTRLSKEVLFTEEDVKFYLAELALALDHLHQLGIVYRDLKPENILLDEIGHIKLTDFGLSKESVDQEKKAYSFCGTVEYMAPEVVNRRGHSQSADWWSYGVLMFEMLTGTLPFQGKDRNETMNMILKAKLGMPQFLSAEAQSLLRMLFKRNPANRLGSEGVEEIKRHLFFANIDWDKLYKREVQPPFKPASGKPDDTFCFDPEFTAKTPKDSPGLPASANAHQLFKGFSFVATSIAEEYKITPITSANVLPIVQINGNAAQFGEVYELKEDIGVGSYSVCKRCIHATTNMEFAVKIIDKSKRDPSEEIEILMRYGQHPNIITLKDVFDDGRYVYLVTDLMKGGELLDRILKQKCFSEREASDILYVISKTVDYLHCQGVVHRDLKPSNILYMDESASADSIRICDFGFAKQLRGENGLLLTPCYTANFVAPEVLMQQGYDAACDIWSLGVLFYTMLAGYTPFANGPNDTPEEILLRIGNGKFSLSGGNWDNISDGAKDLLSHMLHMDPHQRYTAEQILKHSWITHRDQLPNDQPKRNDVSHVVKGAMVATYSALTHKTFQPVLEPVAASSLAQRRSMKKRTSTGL
Outline: (§2)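 Millipore KinaseProfiler activity assays on a 259-kinase panel; kinases inhibited by ≥90% at 1 μM then taken to full IC50 determination.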

[7] = molecular target: Mitogen-activated protein kinase 8 (Homo sapiens, UniProt P45983); test: Inhibition of human JNK1alpha1; outline: as §2
[8] = AUC (0 to 12 hrs) in rat 55 mg/kg, po; type: ADME, organism-based; parameters: time < 12 hr, dose 55 mg/kg, route oral; details: plasma
Outline: (§3)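 Rat oral dose escalation at 10, 30, 55 and 100 mg/kg. Gavage at 5 mL/kg in 40% HPβCD after an overnight fast. Serial tail-vein blood was drawn into heparinized tubes. Plasma was protein-precipitated with acetonitrile and assayed by LC-MS/MS. Cmax and AUC0–12 were derived noncompartmentally; n = 2 at 10 mg/kg.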

[9] = molecular target: T2, Tyrosine-protein kinase Fer (Homo sapiens, UniProt P16591); test: Inhibition of human Fer
Target sequence in this assay (P16591 whole entry): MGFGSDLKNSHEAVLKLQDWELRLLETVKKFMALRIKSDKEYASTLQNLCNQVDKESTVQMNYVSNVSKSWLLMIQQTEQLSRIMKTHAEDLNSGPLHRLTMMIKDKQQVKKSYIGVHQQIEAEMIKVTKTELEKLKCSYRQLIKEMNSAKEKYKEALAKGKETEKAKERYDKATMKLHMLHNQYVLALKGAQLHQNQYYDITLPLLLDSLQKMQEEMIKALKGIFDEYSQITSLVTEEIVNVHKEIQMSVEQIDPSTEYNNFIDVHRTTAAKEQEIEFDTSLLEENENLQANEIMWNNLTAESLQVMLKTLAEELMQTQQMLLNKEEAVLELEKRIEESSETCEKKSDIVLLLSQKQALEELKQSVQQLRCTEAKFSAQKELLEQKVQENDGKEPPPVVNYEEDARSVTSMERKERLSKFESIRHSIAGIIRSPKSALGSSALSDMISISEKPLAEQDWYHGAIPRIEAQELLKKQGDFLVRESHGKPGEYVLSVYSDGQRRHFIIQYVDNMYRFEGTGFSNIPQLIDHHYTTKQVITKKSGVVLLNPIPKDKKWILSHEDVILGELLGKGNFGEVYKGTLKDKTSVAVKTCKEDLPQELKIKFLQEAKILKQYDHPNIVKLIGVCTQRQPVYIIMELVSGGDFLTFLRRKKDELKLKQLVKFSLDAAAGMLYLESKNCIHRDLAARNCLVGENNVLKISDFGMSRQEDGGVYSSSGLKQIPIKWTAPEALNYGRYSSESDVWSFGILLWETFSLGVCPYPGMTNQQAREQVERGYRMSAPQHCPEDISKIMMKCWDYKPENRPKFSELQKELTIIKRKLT

[10] = Cmax in rat at 30 mg/kg, po; type: ADME, organism-based; parameters: dose 30 mg/kg, route oral; details: in vivo; outline: as §3
[11] = Plasma concentration in SCID/beige mouse xenografted with human KARPAS299 cells expressing NPM-ALK at 30 mg/kg, po bid after 2 hrs post last dose by LC-MS/MS analysis; type: ADME, organism-based, KARPAS-299; parameters: dose 30 mg/kg, route oral
Outline: (§4)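 Female SCID/beige mice (6–8 weeks), Karpas-299 cells implanted sc in left flank; at ~600 mm³ randomized (8–10/group), dosed orally in PEG400, 100 μL, b.i.d. for 12 days. Body weight every 2–3 days; plasma and tumor sampled 2 h after final dose, drug by LCMS/MS; Mann–Whitney rank sum statistics.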

[12] = molecular target: T1, Protein-tyrosine kinase 6; test: Inhibition of human BRK
Target sequence in this assay (Q13882 whole entry): as the sequence (Q13882 whole entry, looked up) above

[13] = Oral bioavailability in cynomolgus monkey at 10 mg/kg; type: ADME, organism-based, Macaca fascicularis; details: in vivo
Outline: (§5)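 PK: overnight-fasted animals. Rat oral gavage 5 mL/kg in 40% HPβCD, serial tail-vein blood over 6 h. Dog oral gavage 1 mL/kg, monkey nasogastric 2 mL/kg, femoral-vein blood over 24 h. Plasma protein-precipitated with acetonitrile, LCMS/MS with internal standard; noncompartmental analysis, individual animals n = 3, mean ± SEM.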

[14] = Tmax in Sprague-Dawley rat at 10 mg/kg, po; type: ADME, organism-based; parameters: dose 10 mg/kg, route oral; details: in vivo; outline: as §5
[15] = molecular target: Vascular endothelial growth factor receptor 3 (Homo sapiens, UniProt P35916); test: Inhibition of human Flt4; outline: as §2
Sequence of Vascular endothelial growth factor receptor 3 (P35916 whole entry): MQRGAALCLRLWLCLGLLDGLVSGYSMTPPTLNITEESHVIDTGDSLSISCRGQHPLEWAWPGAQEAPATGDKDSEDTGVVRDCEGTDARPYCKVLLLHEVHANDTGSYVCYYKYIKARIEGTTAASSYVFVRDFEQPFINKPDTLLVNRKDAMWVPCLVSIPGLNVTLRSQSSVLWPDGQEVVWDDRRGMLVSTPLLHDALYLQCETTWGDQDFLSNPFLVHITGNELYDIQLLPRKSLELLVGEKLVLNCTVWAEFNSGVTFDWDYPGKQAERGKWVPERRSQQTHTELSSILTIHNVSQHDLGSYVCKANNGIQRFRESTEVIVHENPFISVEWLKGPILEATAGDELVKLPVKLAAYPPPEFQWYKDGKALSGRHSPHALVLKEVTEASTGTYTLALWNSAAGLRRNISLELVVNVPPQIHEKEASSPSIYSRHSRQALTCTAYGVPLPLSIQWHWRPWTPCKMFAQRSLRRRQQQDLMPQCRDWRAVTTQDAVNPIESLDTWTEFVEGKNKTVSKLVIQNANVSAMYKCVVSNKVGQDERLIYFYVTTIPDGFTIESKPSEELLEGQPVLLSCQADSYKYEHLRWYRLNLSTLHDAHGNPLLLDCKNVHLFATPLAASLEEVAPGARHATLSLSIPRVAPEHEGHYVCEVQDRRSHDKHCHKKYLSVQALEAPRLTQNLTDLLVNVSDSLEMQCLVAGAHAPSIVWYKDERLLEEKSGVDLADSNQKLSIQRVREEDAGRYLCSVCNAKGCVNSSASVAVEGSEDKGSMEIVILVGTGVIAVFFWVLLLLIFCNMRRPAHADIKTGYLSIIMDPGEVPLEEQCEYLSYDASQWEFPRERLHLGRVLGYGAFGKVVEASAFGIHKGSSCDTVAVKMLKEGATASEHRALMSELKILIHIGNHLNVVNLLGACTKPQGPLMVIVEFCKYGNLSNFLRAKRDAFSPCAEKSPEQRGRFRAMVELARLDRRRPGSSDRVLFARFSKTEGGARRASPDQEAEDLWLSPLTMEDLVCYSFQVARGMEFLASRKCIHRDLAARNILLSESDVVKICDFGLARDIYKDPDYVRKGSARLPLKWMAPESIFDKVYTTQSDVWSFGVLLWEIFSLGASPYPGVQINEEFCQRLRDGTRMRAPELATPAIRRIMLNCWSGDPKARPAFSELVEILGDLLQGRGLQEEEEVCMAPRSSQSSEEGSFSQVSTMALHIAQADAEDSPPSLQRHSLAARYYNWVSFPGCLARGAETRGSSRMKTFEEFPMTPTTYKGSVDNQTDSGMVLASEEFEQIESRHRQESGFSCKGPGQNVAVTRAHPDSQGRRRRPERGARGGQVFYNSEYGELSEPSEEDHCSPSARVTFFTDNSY

[16] = Drug level in SCID mouse tumor xenografted with human KARPAS299 cells expressing NPM-ALK at 30 mg/kg, po after 6 hrs by LC-MS/MS analysis; type: ADME, organism-based, Neoplasm, KARPAS-299; parameters: dose 30 mg/kg, route oral; details: read-out: Drug uptake
Mus musculus [17] = test: Toxicity in SCID mouse xenografted with human KARPAS299 cells expressing NPM-ALK assessed as effect on body weight at 10 to 30 mg/kg, po bid; type: organism-based, KARPAS-299; parameters: dose 10-30 mg/kg, route oral; details: in vivo; outline: as §4
Rattus norvegicus = test: Ratio of AUC (0 to 12 h) at 10 mg/kg, po to AUC (0 to 12 h) at 100 mg/kg, po in rat; type: ADME, organism-based; details: in vivo
Outline: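 Oral dose-escalation PK study in rats at 10, 30, 55 and 100 mg/kg. […] The ratio compares the 10 mg/kg value with the 100 mg/kg value.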

[18] = molecular target: T2, Tyrosine-protein kinase Fer; details: 1 uM
Target sequence in this assay (P16591 whole entry, looked up): as the sequence (P16591 whole entry) above

Mus musculus [19] = test: Toxicity in SCID mouse xenografted with human KARPAS299 cells expressing NPM-ALK assessed as overt toxicity at 10 to 30 mg/kg, po bid; type: organism-based, KARPAS-299; parameters: dose 10-30 mg/kg, route oral; details: in vivo; outline: as §4
NB1643 = test: Antitumor activity against human NB1643 cells expressing ALK mutant F1174L assessed as growth inhibition administered as po bid; type: functional, organism-based
[20] = AUC in cynomolgus monkey at 1 mg/kg, iv; type: ADME, organism-based, Macaca fascicularis; parameters: dose 1 mg/kg, route intravenous; details: plasma; outline: as §1
[21] = Half life in cynomolgus monkey at 10 mg/kg, po; type: ADME, organism-based, Macaca fascicularis; parameters: dose 10 mg/kg, route oral; details: in vivo; outline: as §1
[22] = AUC in CD-1 mouse at 10 mg/kg, po; type: ADME, organism-based; parameters: dose 10 mg/kg, route oral; details: plasma
Outline: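 Mouse PK. IV via the lateral tail vein in 3% DMSO/30% Solutol/67% PBS, or oral gavage in 100% PEG400, 100 μL dose volume, after an overnight fast. Trunk blood was taken from three mice per time point over 6 h. Plasma was acetonitrile-precipitated and analysed by LC-MS/MS. Parameters were derived noncompartmentally.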

[23] = molecular target: Serine/threonine-protein kinase Chk2 (Homo sapiens, UniProt O96017); test: Inhibition of human CHK2
Sequence of Serine/threonine-protein kinase Chk2 (O96017 whole entry): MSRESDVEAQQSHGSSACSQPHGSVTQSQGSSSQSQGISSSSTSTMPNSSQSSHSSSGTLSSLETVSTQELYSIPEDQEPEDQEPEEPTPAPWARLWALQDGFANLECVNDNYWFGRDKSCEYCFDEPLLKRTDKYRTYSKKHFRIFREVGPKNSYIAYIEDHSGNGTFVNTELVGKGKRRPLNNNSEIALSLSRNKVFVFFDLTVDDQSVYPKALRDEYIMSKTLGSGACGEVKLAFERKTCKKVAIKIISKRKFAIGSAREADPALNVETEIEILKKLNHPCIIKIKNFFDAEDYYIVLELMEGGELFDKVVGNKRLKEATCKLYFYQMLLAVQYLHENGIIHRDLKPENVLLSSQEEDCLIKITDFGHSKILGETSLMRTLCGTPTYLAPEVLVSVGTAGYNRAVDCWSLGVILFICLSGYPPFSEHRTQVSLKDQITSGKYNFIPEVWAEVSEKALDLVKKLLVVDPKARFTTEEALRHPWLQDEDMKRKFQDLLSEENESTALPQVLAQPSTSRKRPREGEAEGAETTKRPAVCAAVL
Outline: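 Commercial activity-assay panel of 259 kinases. Each kinase was first screened at 1 μM, and those inhibited by ≥90% went on to full IC50 determination.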

[24] = Plasma concentration in SCID mouse xenografted with human KARPAS299 cells expressing NPM-ALK at 30 mg/kg, po after 12 hrs by LC-MS/MS analysis; type: ADME, organism-based, KARPAS-299; parameters: dose 30 mg/kg, route oral
Outline: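 Pharmacodynamic study: SCID mice bearing subcutaneous Karpas-299 xenografts given single 30 mg/kg oral dose; plasma drug levels measured by LCMS/MS, reported as mean ± SEM.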

[25] = molecular target: T3, Ribosomal protein S6 kinase alpha-2 (Homo sapiens, UniProt Q15349); details: 1 uM
T3 sequence (Q15349 whole entry): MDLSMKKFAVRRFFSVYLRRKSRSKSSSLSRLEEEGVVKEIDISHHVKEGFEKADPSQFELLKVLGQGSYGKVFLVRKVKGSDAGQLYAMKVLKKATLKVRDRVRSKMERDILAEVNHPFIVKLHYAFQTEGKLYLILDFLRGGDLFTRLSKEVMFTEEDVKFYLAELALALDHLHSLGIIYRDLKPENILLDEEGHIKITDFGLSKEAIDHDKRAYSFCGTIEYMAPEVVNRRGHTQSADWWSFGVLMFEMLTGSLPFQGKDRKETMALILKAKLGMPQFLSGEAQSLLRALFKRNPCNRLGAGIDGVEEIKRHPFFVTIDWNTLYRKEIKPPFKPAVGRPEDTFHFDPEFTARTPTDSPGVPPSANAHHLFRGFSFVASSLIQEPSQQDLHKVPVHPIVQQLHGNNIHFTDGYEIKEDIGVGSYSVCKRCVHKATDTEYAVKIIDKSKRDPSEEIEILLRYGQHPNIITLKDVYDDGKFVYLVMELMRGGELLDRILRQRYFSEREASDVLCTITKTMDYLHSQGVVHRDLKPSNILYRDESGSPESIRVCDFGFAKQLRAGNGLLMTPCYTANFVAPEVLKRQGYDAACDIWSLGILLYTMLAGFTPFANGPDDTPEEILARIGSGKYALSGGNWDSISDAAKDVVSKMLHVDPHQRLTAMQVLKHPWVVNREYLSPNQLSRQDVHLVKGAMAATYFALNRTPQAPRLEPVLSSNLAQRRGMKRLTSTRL

[26] = molecular target: T3, Ribosomal protein S6 kinase alpha-2; test: Inhibition of human Rsk3; outline: as §2

concentration at 12 h [1]: 1460 ng/g | concentration at 2 h [3]: 686 ng/g | inhibition [4]: > 90% | AUC [5]: 954 ng·h/mL | IC50 (Activated CDC42 kinase 1): 41 nM | IC50 [6]: 19 nM | IC50 [7]: 112 nM | AUC(0-t) at 12 h [8]: 24100 ng·h/mL | IC50 [9]: 85 nM | Cmax [10]: 1010 ng/mL | concentration at 2 h [11]: 4270 ng/mL | IC50 [12]: 73 nM | bioavailability [13]: 16% | Tmax [14]: 1.3 h | IC50 [15]: 48 nM | concentration at 6 h [16]: 2870 ng/g | Ratio (Rattus norvegicus): 15 | inhibition [18]: > 90% | AUC [20]: 615 ng·h/mL | half-life [21]: 1.2 h | AUC [22]: 2990 ng·h/mL | IC50 [23]: 29 nM | concentration at 12 h [24]: 1570 ng/mL | inhibition [25]: > 90% | IC50 [26]: 7 nM
Compound: COc1c(Nc2ncc(Cl)c(N[C@H]3[C@@H](C(N)=O)[C@@H]4C=C[C@H]3C4)n2)ccc2c1CC[C@@H](N1CCOCC1)CC2
inhibition in vivo at 30 mg/kg (Mus musculus [2]): > 90% | Activity (Mus musculus [17]): Non-toxic | Activity (Mus musculus [19]): Non-toxic | growth inhibition (GI) (NB1643): Active
